The source of these data is PMC8404148 (Endocrine-related cancer, 2021).

The subject of experiment [1] is 5097 PDX organoids. As to the kind of experiment: Breast cancer PDX organoid growth, 5097 line. It counts as cell-based, human. The settings on record: 10 nM single agent, two weeks, vs vehicle.
The subject of experiment [2] is 4013 PDX organoids. Nature of the experiment: Breast cancer PDX organoid growth, 4013 line. Format: cell-based, human. Conditions: SI-12 10 nM, BEZ235 2 nM, two weeks. An outline of the steps: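 Organoids derived from the 4013 PDX tumour, which came from a patient with triple-negative infiltrating ductal carcinoma. The tumour was passaged in mice eight times before use.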

In experiment [3] the test system is MCF-7 cells. Conditions: read-out: IC50 for suppressing MCF-7 cell growth, ref Wang et al. 2014; cited from earlier work.

As to `CCN1CCN(Cc2ccc(Nc3ncc(F)c(-c4cc(F)c5nc(C)n(C(C)C)c5c4)n3)nc2)CC1` [Abemaciclib], the organoid numbers result in experiment [1] is on record as “reduced organoid numbers”.
As for `Cn1c(=O)n(-c2ccc(C(C)(C)C#N)cc2)c2c3cc(-c4cnc5ccccc5c4)ccc3ncc21` [BEZ235], the “organoid formation, single compound” value in experiment [2] is given as “could repress organoid formation”.
For `C[C@]12CC[C@H](O)C[C@H]1CC[C@@H]1[C@@H]2CC[C@]2(C)[C@@H](c3ccc(=O)oc3)CC[C@]12O` [bufalin], the IC50 (commonly the concentration that gives 50% inhibition) in experiment [3] is 3.2 nM.
